Measurements reported in ChEMBL document CHEMBL4411275, “Design, synthesis and biological evaluation of quinoline-indole derivatives as anti-tubulin agents targeting the colchicine binding site” (Eur J Med Chem, 2019).
Values belong to the molecule of their own block, whether it stands above or below them.

Experiments:
[1] = Drug resistance index, ratio of IC50 for ADR-resistant human Bel7402/ADR cells to IC50 for human Bel7402 cells; assay type: functional
How it was run: (§1)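 Resistant and parental sensitive lines exposed to a range of compound concentrations in medium with 0.1% DMSO for 72 h at 37 °C, 5% CO2, after 24 h pre-culture. MTT added for 4 h, absorbance read at 490 nm. IC50 from dose-response curves, at least three independent experiments. DRI = IC50 resistant / IC50 parental.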

[2] = Antiproliferative activity against human ADR-resistant Bel7402/ADR cells after 72 hrs by MTT assay; assay type: functional; settings: Bel-7402, 72 h
How it was run: (§2)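 Cells preincubated 24 h at 37 °C, 5% CO₂. Compounds added at several concentrations in medium with 0.1% DMSO for 72 h. MTT (5 mg/mL in PBS) then added for 4 h, and optical density read at 490 nm. IC50 taken from dose-response curves; mean ± SD of at least three independent experiments.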

[3] = test system: Bel-7402; test: Antiproliferative activity against human Bel7402 cells after 72 hrs by MTT assay; assay type: functional, cell-based; settings: Bel-7402, 72 h; how it was run: as §2
[4] = test system: K562; test: Antiproliferative activity against human K562 cells after 72 hrs by MTT assay; assay type: functional, cell-based; settings: K562, 72 h; how it was run: as §2
[5] = test system: A549/TR; test: Antiproliferative activity against human taxol-resistant A549/TR cells after 72 hrs by MTT assay; assay type: functional, cell-based; how it was run: as §2
[6] = test system: L02; test: Antiproliferative activity against human LO2 cells after 72 hrs by MTT assay; assay type: cell-based; settings: L02, 72 h; how it was run: as §2
[7] = test system: H22 (Mus musculus); test: Antiproliferative activity against mouse H22 cells after 72 hrs by MTT assay; settings: H22, 72 h
[8] = test system: K562/VCR; test: Antiproliferative activity against human VCR-resistant K562/VCR cells after 72 hrs by MTT assay; assay type: functional, cell-based; how it was run: as §2
[9] = test system: HCT-8; test: Antiproliferative activity against human HCT8 cells after 72 hrs by MTT assay; assay type: functional, cell-based; settings: HCT-8, 72 h; how it was run: as §2
[10] = test system: MDA-MB-231; test: Antiproliferative activity against human MDA-MB-231 cells after 72 hrs by MTT assay; assay type: functional, cell-based; settings: MDA-MB-231, 72 h; how it was run: as §2
[11] = test system: H22 (Mus musculus); test: Antitumor activity against mouse H22 cells xenografted in ICR mouse assessed as reduction in tumor weight at 20 mg/kg/day, iv for 21 days relative to control; design: scale not given: the % may be the effect or the level left
[12] = test system: A549; test: Antiproliferative activity against human A549 cells after 72 hrs by MTT assay; assay type: functional, cell-based; settings: A549, 72 h; how it was run: as §2
[13] = Antiproliferative activity against human taxol-resistant HCT8/T cells after 72 hrs by MTT assay; assay type: functional; settings: HCT-8, 72 h; how it was run: as §2
[14] = test system: HepG2; test: Antiproliferative activity against human HepG2 cells after 72 hrs by MTT assay; assay type: functional, cell-based; settings: HepG2, 72 h; how it was run: as §2
[15] = test system: KB; test: Antiproliferative activity against human KB cells after 72 hrs by MTT assay; assay type: functional, cell-based; how it was run: as §2
[16] = Drug resistance index, ratio of IC50 for VCR-resistant human K562/VCR cells to IC50 for human K562 cells; assay type: functional
[17] = biological target: T1, Tubulin (Sus scrofa) (UniProt P02554+P02550); test: Inhibition of [3H]-colchicine binding to biotinylated porcine tubulin at 5 uM after 2 hrs by SPA relative to control; assay type: protein assay
T1 sequence (P02550 whole entry, looked up): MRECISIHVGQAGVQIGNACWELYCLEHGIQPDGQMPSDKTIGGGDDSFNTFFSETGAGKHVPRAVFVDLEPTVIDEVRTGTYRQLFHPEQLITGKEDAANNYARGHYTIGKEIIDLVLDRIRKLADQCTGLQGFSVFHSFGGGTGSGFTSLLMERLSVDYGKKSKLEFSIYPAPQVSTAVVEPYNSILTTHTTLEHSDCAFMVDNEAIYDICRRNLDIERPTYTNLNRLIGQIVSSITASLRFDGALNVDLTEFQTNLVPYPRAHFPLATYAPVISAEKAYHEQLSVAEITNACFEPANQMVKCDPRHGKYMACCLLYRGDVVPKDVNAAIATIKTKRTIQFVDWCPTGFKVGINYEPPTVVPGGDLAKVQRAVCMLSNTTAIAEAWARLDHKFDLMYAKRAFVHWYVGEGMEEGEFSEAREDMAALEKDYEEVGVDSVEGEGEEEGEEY
T1 sequence (P02554 whole entry, looked up): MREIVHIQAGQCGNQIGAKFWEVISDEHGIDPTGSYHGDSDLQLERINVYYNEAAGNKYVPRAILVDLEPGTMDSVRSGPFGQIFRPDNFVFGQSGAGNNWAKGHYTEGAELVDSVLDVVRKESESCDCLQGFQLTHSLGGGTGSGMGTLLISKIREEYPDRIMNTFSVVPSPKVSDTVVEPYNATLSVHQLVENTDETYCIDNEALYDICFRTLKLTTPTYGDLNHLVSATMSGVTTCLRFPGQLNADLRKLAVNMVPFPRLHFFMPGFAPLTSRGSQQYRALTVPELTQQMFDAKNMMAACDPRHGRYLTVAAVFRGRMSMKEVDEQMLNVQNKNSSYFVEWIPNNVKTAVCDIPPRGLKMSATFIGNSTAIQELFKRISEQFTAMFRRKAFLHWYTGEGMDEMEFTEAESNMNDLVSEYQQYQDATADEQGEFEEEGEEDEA
How it was run: (§3)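 Scintillation proximity assay: 0.08 μM [3H]colchicine incubated with biotinylated porcine tubulin (0.5 μg) and test compound for 2 h at 37 °C in 80 mM PIPES pH 6.8, 1 mM EGTA, 10% glycerol, 1 mM MgCl2, 1 mM GTP. Streptavidin SPA beads then added, and bound radioactivity counted by scintillation counter.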

[18] = biological target: Tubulin (Sus scrofa, UniProt P02554+P02550); test: Inhibition of porcine brain tubulin polymerization preincubated for 30 mins and measured every 2 mins for 60 mins by spectrophotometric analysis
[19] = biological target: T1, Tubulin (Sus scrofa); test: Inhibition of [3H]-colchicine binding to biotinylated porcine tubulin at 1 uM after 2 hrs by SPA relative to control; assay type: protein assay; how it was run: as §3
[20] = Toxicity in ICR mouse xenografted with […] cells assessed as body weight loss at 6 mg/kg, iv administered every 2 days for 21 days; assay type: organism-based; settings: in vivo
How it was run: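 Five-week-old male ICR mice inoculated subcutaneously in the right flank with 1×10^6 H22 cells. Randomised after one day into groups of eight. Dosed intravenously every 2 days for three weeks. Tumour volume and body weight recorded every 2 days. Tumours then excised and weighed; inhibition (%) = (1 − mean treated tumour weight / mean control tumour weight) × 100.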

[21] = test system: H22 (Mus musculus); test: Antitumor activity against mouse H22 cells xenografted in ICR mouse assessed as reduction in tumor weight at 6 mg/kg, iv administered every 2 days for 21 days relative to control; design: scale not given: the % may be the effect or the level left
[22] = Drug resistance index, ratio of IC50 for taxol-resistant human HCT8/T cells to IC50 for human HCT8 cells; assay type: functional; how it was run: as §1
[23] = Drug resistance index, ratio of IC50 for taxol-resistant human A549/TR cells to IC50 for human A549 cells; assay type: functional; how it was run: as §1

SMILES: COc1cccc2c1C(=O)c1c(O)c3c(c(O)c1C2=O)C[C@@](O)(C(=O)CO)C[C@@H]3O[C@H]1C[C@H](N)[C@H](O)[C@H](C)O1.Cl [DOXORUBICIN HYDROCHLORIDE]
- Ratio IC50 [1]: 6.3
- IC50 [2]: 1730 nM
- IC50 [3]: 274 nM

SMILES: COc1ccc(/C=C\c2cc(OC)c(OC)c(OC)c2)cc1O [COMBRETASTATIN A4]
- IC50 [5]: 175 nM
- IC50 [6]: 46 nM
- IC50 [7]: 10 nM
- IC50 [8]: 57 nM
- IC50 [9]: 11 nM
- IC50 [10]: 11 nM
- Activity [11]: 51%
- IC50 [4]: 7 nM
- IC50 [12]: 9 nM
- IC50 [13]: 87 nM
- IC50 [2]: 58 nM
- IC50 [14]: 9 nM
- IC50 [3]: 11 nM

SMILES: COc1ccc2c(ccn2C(=O)c2cc(C)nc3ccccc23)c1
- IC50 [4]: > 1000 nM

SMILES: C=C(c1ccc2[nH]ccc2c1)c1cc(C)nc2ccccc12
- IC50 [6]: 881 nM
- IC50 [7]: 184 nM
- IC50 [9]: 403 nM
- IC50 [10]: 204 nM
- IC50 [4]: 121 nM
- IC50 [14]: 377 nM
- IC50 [15]: 372 nM

SMILES: COc1ccc(/C=C\c2cc(OC)c(OC)c(OC)c2)cc1OP(=O)([O-])[O-].[Na+].[Na+] [FOSBRETABULIN DISODIUM]
- Activity [11]: 62.7%

SMILES: C=C(c1ccc2c(ccn2C)c1)c1cc(C(N)=O)nc2ccccc12
- IC50 [4]: 282 nM

SMILES: CC[C@]1(O)C[C@H]2CN(CCc3c([nH]c4ccccc34)[C@@](C(=O)OC)(c3cc4c(cc3OC)N(C=O)[C@H]3[C@@](O)(C(=O)OC)[C@H](OC(C)=O)[C@]5(CC)C=CCN6CC[C@]43[C@@H]65)C2)C1 [VINCRISTINE]
- IC50 [8]: 5060 nM
- IC50 [4]: 21 nM
- Ratio IC50 [16]: 241

SMILES: C=C(c1ccc2c(ccn2C)c1)c1cc(C)nc2ccccc12
- inhibition [17]: 89.4%
- IC50 [18]: 2540 nM
- inhibition [19]: 78.4%

SMILES: CC(=O)O[C@H]1C(=O)[C@@]2(C)[C@H]([C@H](OC(=O)c3ccccc3)[C@]3(O)C[C@H](OC(=O)[C@H](O)[C@@H](NC(=O)c4ccccc4)c4ccccc4)C(C)=C1C3(C)C)[C@]1(OC(C)=O)CO[C@@H]1C[C@@H]2O [PACLITAXEL]
- IC50 [5]: 1830 nM
- Activity [20]: Toxic
- IC50 [9]: 28 nM
- Activity [21]: 72.7%
- IC50 [12]: 18 nM
- Ratio IC50 [22]: 92.5
- IC50 [13]: 2590 nM
- Ratio IC50 [23]: 101.6

SMILES: C=C(c1ccc2c(ccn2C)c1)c1cc(CO)nc2ccccc12
- IC50 [4]: 123 nM

SMILES: C=C(c1ccc2c(ccn2C)c1)c1cc(C=O)nc2ccccc12
- IC50 [4]: 94 nM

SMILES: COc1ccc2c(ccn2C(=O)c2cc(C)nc3ccccc23)c1N
- IC50 [4]: 289 nM

Now from value to molecule, other results behind:

- IC50 [4]: > 1000 nM
SMILES: COc1ccc2c(C(C)c3cc(C)nc4ccccc34)c[nH]c2c1 (centres undefined)

- IC50 [4]: > 1000 nM
SMILES: COc1ccc2c(ccn2-c2cc(C)nc3ccccc23)c1

- IC50 [4]: > 1000 nM
SMILES: C=C(c1cc(C)nc2ccccc12)c1cccc2[nH]ccc12

- IC50 [9]: 103 nM
- IC50 [10]: 112 nM
- IC50 [4]: 46 nM
- IC50 [14]: 53 nM
- IC50 [15]: 84 nM
SMILES: C=C(c1ccc2c(ccn2C)c1)c1cc(OC)nc2ccccc12
- IC50 [6]: 197 nM
- IC50 [7]: 105 nM

- IC50 [4]: > 1000 nM
SMILES: C=C(c1cc(C)nc2ccccc12)c1c[nH]c2cc(OC)ccc12

- IC50 [4]: > 1000 nM
SMILES: Cc1cc(C(C)c2cccc3c2ccn3C)c2ccccc2n1 (centres undefined)

- IC50 [4]: 446 nM
SMILES: C=C(c1ccc2c(ccn2C)c1)c1cc(C(F)(F)F)nc2ccccc12

- IC50 [4]: 79 nM
SMILES: COc1ccc2c(ccn2-c2cc(C)nc3ccccc23)c1N

- IC50 [4]: 31 nM
SMILES: C=C(c1ccc2c(ccn2CC)c1)c1cc(C)nc2ccccc12

- IC50 [4]: 179 nM
SMILES: C=C(c1ccc2c(ccn2C(C)=O)c1)c1cc(C)nc2ccccc12

- IC50 [9]: 10 nM
- IC50 [10]: 27 nM
- IC50 [4]: 5 nM
- IC50 [14]: 20 nM
- IC50 [15]: 8 nM
SMILES: C=C(c1ccc2c(ccn2C)c1)c1cc(NC)nc2ccccc12
- IC50 [6]: 85 nM
- IC50 [7]: 25 nM

- IC50 [4]: 153 nM
SMILES: C=C(c1ccc2c(ccn2CF)c1)c1cc(C)nc2ccccc12

- IC50 [4]: 171 nM
SMILES: C=C(c1ccc2c(ccn2C)c1)c1cc(N(C)C)nc2ccccc12

- IC50 [4]: 106 nM
SMILES: C=C(c1cc(C)nc2ccccc12)c1cn(C)c2cc(OC)ccc12

- IC50 [4]: 90 nM
SMILES: C=C(c1ccc2c(ccn2C)c1)c1ccnc2ccccc12

- IC50 [4]: > 1000 nM
SMILES: C=C(c1ccc2c(ccn2C(=O)OC(C)(C)C)c1)c1cc(C)nc2ccccc12

- IC50 [4]: > 1000 nM
SMILES: C=C(c1cc(C)nc2ccccc12)c1cccc2c1ccn2C

- IC50 [9]: 96 nM
- IC50 [10]: 103 nM
- IC50 [4]: 37 nM
- IC50 [14]: 101 nM
- IC50 [15]: 109 nM
SMILES: Cc1cc(C(C)c2ccc3c(ccn3C)c2)c2ccccc2n1 (centres undefined)
- IC50 [6]: 214 nM
- IC50 [7]: 120 nM
